Data: ChEMBL document CHEMBL1773051, “Anti-inflammatory triterpenes from the leaves of Rosa laevigata” (J Nat Prod, 2011)
The source made the active and inactive calls. No cut-off for these calls is given here.

Each compound was assayed on RAW264.7 (assay: Cytotoxicity against LPS-stimulated mouse RAW264.7 cells assessed as cell viability upto 50 ug/mL for 4 hrs by MTT assay in presence of 0.01 to 1 ug/mL LPS measured after 24 hrs).
Assay type: cell-based
Procedure, shortened: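 Viability of RAW 264.7 cells measured by MTT colorimetric assay after 24 h incubation with compounds. Compounds were tested up to 50 μg/mL alongside LPS at 0.01, 0.1 or 1 μg/mL, and at 100 μg/mL with 10 μg/mL LPS.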
With `C[C@@H]1CC[C@]2(C(=O)O)CC[C@]3(C)C(=CC[C@@H]4[C@@]5(C)C[C@@H](O)[C@H](O)[C@@](C)(CO)[C@@H]5CC[C@]43C)[C@@H]2[C@]1(C)O` the Activity was “Non-toxic”.
In the case of `CC1(C)CC[C@]2(C(=O)O)CC[C@]3(C)C(=C2C1)CC[C@@H]1[C@@]2(C)C[C@@H](O)[C@H](O)C(C)(C)[C@@H]2CC[C@]13C`, the Activity is reported as “Non-toxic”.

Each compound was assayed on RAW264.7 (assay: Antiinflammatory activity against LPS-stimulated mouse RAW264.7 cells assessed as inhibition of IL-10 production at 0.5 to 50 ug/ml pretreated for 4 hrs followed by challenge with 1 ug/mL LPS for 48 hrs by ELISA relative to control).
Assay type: functional, cell-based
With `C[C@@H]1CC[C@]2(C(=O)O)CC[C@]3(C)C(=CC[C@@H]4[C@@]5(C)C[C@@H](O)[C@H](O)[C@@](C)(CO)[C@@H]5CC[C@]43C)[C@@H]2[C@]1(C)O` the inhibition was “Active”.
With `CC1(C)CC[C@]2(C(=O)O)CC[C@]3(C)C(=C2C1)CC[C@@H]1[C@@]2(C)C[C@@H](O)[C@H](O)C(C)(C)[C@@H]2CC[C@]13C` the inhibition was “Active”.
In the case of `C[C@]12CCC(=O)C=C1CC[C@@H]1[C@@H]2[C@@H](O)C[C@@]2(C)[C@H]1CC[C@]2(O)C(=O)CO`, the inhibition is reported as “Active”.

These compounds were tested on RAW264.7 (assay: Antiinflammatory activity against LPS-stimulated mouse RAW264.7 cells assessed as inhibition of IL-6 production at 0.5 to 50 ug/ml pretreated for 4 hrs followed by challenge with 1 ug/mL LPS for 48 hrs by ELISA relative to control).
Assay type: functional, cell-based
`C[C@@H]1CC[C@]2(C(=O)O)CC[C@]3(C)C(=CC[C@@H]4[C@@]5(C)C[C@@H](O)[C@H](O)[C@@](C)(CO)[C@@H]5CC[C@]43C)[C@@H]2[C@]1(C)O` was tested, and the inhibition was “Active”.
`CC1(C)CC[C@]2(C(=O)O)CC[C@]3(C)C(=C2C1)CC[C@@H]1[C@@]2(C)C[C@@H](O)[C@H](O)C(C)(C)[C@@H]2CC[C@]13C` was tested, and the inhibition was “Active”.
In the case of `C[C@]12CCC(=O)C=C1CC[C@@H]1[C@@H]2[C@@H](O)C[C@@]2(C)[C@H]1CC[C@]2(O)C(=O)CO`, the inhibition is reported as “Active”.

What follows are compounds tested on RAW264.7 (assay: Antiinflammatory activity against LPS-stimulated mouse RAW264.7 cells assessed as inhibition of IL1-beta production at 0.5 to 50 ug/ml pretreated for 4 hrs followed by challenge with 1 ug/mL LPS for 48 hrs by ELISA relative to control).
Assay type: functional, cell-based
In the case of `C[C@@H]1CC[C@]2(C(=O)O)CC[C@]3(C)C(=CC[C@@H]4[C@@]5(C)C[C@@H](O)[C@H](O)[C@@](C)(CO)[C@@H]5CC[C@]43C)[C@@H]2[C@]1(C)O`, the inhibition is reported as “Active”.
`CC1(C)CC[C@]2(C(=O)O)CC[C@]3(C)C(=C2C1)CC[C@@H]1[C@@]2(C)C[C@@H](O)[C@H](O)C(C)(C)[C@@H]2CC[C@]13C` was tested, and the inhibition was “Active”.
With `C[C@]12CCC(=O)C=C1CC[C@@H]1[C@@H]2[C@@H](O)C[C@@]2(C)[C@H]1CC[C@]2(O)C(=O)CO` the inhibition was “Active”.

Each compound was assayed on RAW264.7 (assay: Antiinflammatory activity against LPS-stimulated mouse RAW264.7 cells assessed as inhibition of TNFalpha production at 0.5 to 50 ug/ml pretreated for 4 hrs followed by challenge with 1 ug/mL LPS for 48 hrs by ELISA relative to control).
Assay type: functional, cell-based
With `C[C@@H]1CC[C@]2(C(=O)O)CC[C@]3(C)C(=CC[C@@H]4[C@@]5(C)C[C@@H](O)[C@H](O)[C@@](C)(CO)[C@@H]5CC[C@]43C)[C@@H]2[C@]1(C)O` the inhibition was “Active”.
`CC1(C)CC[C@]2(C(=O)O)CC[C@]3(C)C(=C2C1)CC[C@@H]1[C@@]2(C)C[C@@H](O)[C@H](O)C(C)(C)[C@@H]2CC[C@]13C` was tested, and the inhibition was “Active”.
For `C[C@]12CCC(=O)C=C1CC[C@@H]1[C@@H]2[C@@H](O)C[C@@]2(C)[C@H]1CC[C@]2(O)C(=O)CO`, the inhibition was “Active”.

The compounds below were run on HEK293 (assay: Antiinflammatory activity against LPS-stimulated NF-kappaB activated human HEK293 cells at 200 ug/ml pretreated for 4 hrs followed by challenge with LPS for 48 hrs by luciferase assay).
Assay type: functional, cell-based
Procedure, shortened: (§1)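 NF-κB reporter 293 cells grown in DMEM with 10% FBS, penicillin 100 U/mL and streptomycin 100 μg/mL. Compounds tested at 12.5, 25, 50, 100 and 200 μg/mL, added 4 h before stimulation with 1 μg/mL LPS for 48 h. Cells then washed twice in PBS (pH 7.4) and lysed in passive lysis buffer, and luciferase activity read.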
With `C[C@@H]1CC[C@]2(C(=O)O)CC[C@]3(C)C(=CC[C@@H]4[C@@]5(C)C[C@@H](O)[C@H](O)[C@@](C)(CO)[C@@H]5CC[C@]43C)[C@@H]2[C@]1(C)O` the Activity was “Active”.
With `CC1(C)CC[C@]2(C(=O)O)CC[C@]3(C)C(=C2C1)CC[C@@H]1[C@@]2(C)C[C@@H](O)[C@H](O)C(C)(C)[C@@H]2CC[C@]13C` the Activity was “Active”.

These compounds were tested on HEK293 (assay: Antiinflammatory activity against LPS-stimulated NF-kappaB activated human HEK293 cells at 100 ug/ml pretreated for 4 hrs followed by challenge with LPS for 48 hrs by luciferase assay).
Assay type: functional, cell-based
Procedure, shortened: as §1
`C[C@@H]1CC[C@]2(C(=O)O)CC[C@]3(C)C(=CC[C@@H]4[C@@]5(C)C[C@@H](O)[C@H](O)[C@@](C)(CO)[C@@H]5CC[C@]43C)[C@@H]2[C@]1(C)O` was tested, and the Activity was “Active”.
`CC1(C)CC[C@]2(C(=O)O)CC[C@]3(C)C(=C2C1)CC[C@@H]1[C@@]2(C)C[C@@H](O)[C@H](O)C(C)(C)[C@@H]2CC[C@]13C` was tested, and the Activity was “Active”.

What follows are compounds tested on HEK293 (assay: Antiinflammatory activity against LPS-stimulated NF-kappaB activated human HEK293 cells at 50 ug/ml pretreated for 4 hrs followed by challenge with LPS for 48 hrs by luciferase assay).
Assay type: functional, cell-based
Procedure, shortened: as §1
For `C[C@@H]1CC[C@]2(C(=O)O)CC[C@]3(C)C(=CC[C@@H]4[C@@]5(C)C[C@@H](O)[C@H](O)[C@@](C)(CO)[C@@H]5CC[C@]43C)[C@@H]2[C@]1(C)O`, the Activity was “Active”.
`CC1(C)CC[C@]2(C(=O)O)CC[C@]3(C)C(=C2C1)CC[C@@H]1[C@@]2(C)C[C@@H](O)[C@H](O)C(C)(C)[C@@H]2CC[C@]13C` was tested, and the Activity was “Active”.

Each compound was assayed on HEK293 (assay: Antiinflammatory activity against LPS-stimulated NF-kappaB activated human HEK293 cells at 25 ug/ml pretreated for 4 hrs followed by challenge with LPS for 48 hrs by luciferase assay).
Assay type: functional, cell-based
Procedure, shortened: as §1
For `C[C@@H]1CC[C@]2(C(=O)O)CC[C@]3(C)C(=CC[C@@H]4[C@@]5(C)C[C@@H](O)[C@H](O)[C@@](C)(CO)[C@@H]5CC[C@]43C)[C@@H]2[C@]1(C)O`, the Activity was “Active”.
In the case of `CC1(C)CC[C@]2(C(=O)O)CC[C@]3(C)C(=C2C1)CC[C@@H]1[C@@]2(C)C[C@@H](O)[C@H](O)C(C)(C)[C@@H]2CC[C@]13C`, the Activity is reported as “Active”.

The compounds below were run on HEK293 (assay: Antiinflammatory activity against LPS-stimulated NF-kappaB activated human HEK293 cells at 12.5 ug/ml pretreated for 4 hrs followed by challenge with LPS for 48 hrs by luciferase assay).
Assay type: functional, cell-based
Procedure, shortened: as §1
With `C[C@@H]1CC[C@]2(C(=O)O)CC[C@]3(C)C(=CC[C@@H]4[C@@]5(C)C[C@@H](O)[C@H](O)[C@@](C)(CO)[C@@H]5CC[C@]43C)[C@@H]2[C@]1(C)O` the Activity was “Active”.
`CC1(C)CC[C@]2(C(=O)O)CC[C@]3(C)C(=C2C1)CC[C@@H]1[C@@]2(C)C[C@@H](O)[C@H](O)C(C)(C)[C@@H]2CC[C@]13C` was tested, and the Activity was “Active”.

The compounds below were run on RAW264.7 (assay: Cytotoxicity against LPS-stimulated mouse RAW264.7 cells assessed as decrease in cell viability upto 100 ug/mL for 4 hrs by MTT assay in presence of 10 ug/mL LPS measured after 24 hrs).
`C[C@@H]1CC[C@]2(C(=O)O)CC[C@]3(C)C(=CC[C@@H]4[C@@]5(C)C[C@@H](O)[C@H](O)[C@@](C)(CO)[C@@H]5CC[C@]43C)[C@@H]2[C@]1(C)O` was tested, and the Activity was “Toxic”.
For `CC1(C)CC[C@]2(C(=O)O)CC[C@]3(C)C(=C2C1)CC[C@@H]1[C@@]2(C)C[C@@H](O)[C@H](O)C(C)(C)[C@@H]2CC[C@]13C`, the Activity was “Toxic”.

These compounds were tested on RAW264.7 (assay: Antiinflammatory activity against LPS-stimulated mouse RAW264.7 cells assessed as inhibition of nitric oxide production at 0.5 to 50 ug/ml pretreated for 4 hrs followed by challenge with 1 ug/mL LPS for 24 hrs by Griess reaction method relative to control).
For `C[C@@H]1CC[C@]2(C(=O)O)CC[C@]3(C)C(=CC[C@@H]4[C@@]5(C)C[C@@H](O)[C@H](O)[C@@](C)(CO)[C@@H]5CC[C@]43C)[C@@H]2[C@]1(C)O`, the inhibition was “Active”.
For `CC1(C)CC[C@]2(C(=O)O)CC[C@]3(C)C(=C2C1)CC[C@@H]1[C@@]2(C)C[C@@H](O)[C@H](O)C(C)(C)[C@@H]2CC[C@]13C`, the inhibition was “Active”.
In the case of `C[C@]12CCC(=O)C=C1CC[C@@H]1[C@@H]2[C@@H](O)C[C@@]2(C)[C@H]1CC[C@]2(O)C(=O)CO`, the inhibition is reported as “Active”.
